Reference: ChEMBL document CHEMBL5154715, “Phenolic Lipids Derived from Cashew Nut Shell Liquid to Treat Metabolic Diseases” (J Med Chem, 2022)
Activity calls are given as the source filed them. No cut-off for these calls is given here.

Key:
[1] = biological target: T1, Peroxisome proliferator-activated receptor gamma (Homo sapiens, UniProt P37231); test: Agonist activity at human PPARgamma expressed in HEK293 cells by luciferase/beta-galactosidase reporter gene assay; format: cell-based
T1 sequence (P37231 whole entry): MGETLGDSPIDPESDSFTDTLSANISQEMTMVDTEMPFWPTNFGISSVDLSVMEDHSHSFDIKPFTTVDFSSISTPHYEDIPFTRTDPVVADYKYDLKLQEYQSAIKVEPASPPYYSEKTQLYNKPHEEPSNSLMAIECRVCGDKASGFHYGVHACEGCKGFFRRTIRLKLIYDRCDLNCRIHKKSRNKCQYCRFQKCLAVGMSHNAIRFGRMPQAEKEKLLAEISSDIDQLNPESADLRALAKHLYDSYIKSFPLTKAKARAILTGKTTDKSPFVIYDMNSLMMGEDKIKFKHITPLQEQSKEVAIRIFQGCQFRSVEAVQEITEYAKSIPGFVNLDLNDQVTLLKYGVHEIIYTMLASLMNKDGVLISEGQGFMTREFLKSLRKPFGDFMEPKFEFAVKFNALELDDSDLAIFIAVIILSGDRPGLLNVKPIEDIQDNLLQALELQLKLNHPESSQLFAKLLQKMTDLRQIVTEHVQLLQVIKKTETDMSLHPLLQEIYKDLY
How it was run: (§1)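 HEK293 cells in charcoal-stripped FBS, calcium phosphate co-transfected with GAL4-hPPAR LBD fusion, UAS-luciferase and β-galactosidase. Ligand added 6–8 h post transfection, full dose–response, harvested 14–16 h later. Luciferase normalized to β-galactosidase.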

[2] = biological target: T2, Peroxisome proliferator-activated receptor alpha (Mus musculus) (UniProt P23204); test: Agonist activity at human PPARalpha in mouse hepatocytes assessed as induction of cd36 mRNA expression at 50 uM incubated for 16 hrs by quantitative real-time PCR analysis; format: cell-based; details: Hepatocyte, filed as agonist
T2 sequence (whole entry): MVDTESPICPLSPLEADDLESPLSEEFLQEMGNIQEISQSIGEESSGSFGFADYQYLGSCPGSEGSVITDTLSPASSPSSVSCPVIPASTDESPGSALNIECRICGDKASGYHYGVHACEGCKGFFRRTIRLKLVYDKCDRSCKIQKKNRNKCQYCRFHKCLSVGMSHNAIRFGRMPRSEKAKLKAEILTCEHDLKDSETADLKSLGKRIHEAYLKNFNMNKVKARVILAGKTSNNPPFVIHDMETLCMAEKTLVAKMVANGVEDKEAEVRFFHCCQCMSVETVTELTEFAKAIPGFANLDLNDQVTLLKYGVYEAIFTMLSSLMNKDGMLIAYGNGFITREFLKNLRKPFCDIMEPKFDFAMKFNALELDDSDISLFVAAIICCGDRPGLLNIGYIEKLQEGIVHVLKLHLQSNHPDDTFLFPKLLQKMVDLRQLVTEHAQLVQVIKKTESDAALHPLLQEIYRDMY
How it was run: (§2)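 Collagenase-perfused mouse primary hepatocytes from WT mice, plated 2 h in attachment medium, overnight in M199 with 5% charcoal-stripped FBS and 1 nM insulin. Treated next day in serum-free M199 with 50 μM compound for 16 h. RNA qPCR (SYBR Green), comparative Ct method.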

[3] = biological target: T3, Peroxisome proliferator-activated receptor alpha (Homo sapiens) (UniProt Q07869); test: Agonist activity at human PPARalpha transfected in HEK293 cells assessed as relative luciferase unit at 50 uM measured after 16 hrs by luciferase reporter gene assay; format: cell-based; details: filed as agonist
T3 sequence (whole entry): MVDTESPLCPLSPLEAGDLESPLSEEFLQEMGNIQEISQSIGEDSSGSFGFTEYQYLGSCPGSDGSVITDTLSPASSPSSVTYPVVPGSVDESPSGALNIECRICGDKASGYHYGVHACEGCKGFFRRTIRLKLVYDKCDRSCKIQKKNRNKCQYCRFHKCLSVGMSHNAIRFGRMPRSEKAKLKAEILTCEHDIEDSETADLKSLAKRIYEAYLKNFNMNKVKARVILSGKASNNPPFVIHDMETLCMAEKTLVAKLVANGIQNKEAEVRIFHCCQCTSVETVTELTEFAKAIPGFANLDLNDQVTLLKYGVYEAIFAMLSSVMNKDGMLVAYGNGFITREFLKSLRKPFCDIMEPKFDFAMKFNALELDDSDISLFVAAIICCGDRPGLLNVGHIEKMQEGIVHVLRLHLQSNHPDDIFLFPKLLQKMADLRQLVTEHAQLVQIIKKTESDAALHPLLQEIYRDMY
How it was run: (§3)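 GAL4-hPPAR (α or γ) plus UAS-luciferase and β-galactosidase transiently co-transfected into HEK293 cells, then treated with 50 μM compound for 16 h. RLU = luciferase/β-galactosidase × time, vehicle (DMSO) set to 1. Mean ± SD, N = 3; one-way ANOVA with Holm–Šidák vs vehicle.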

[4] = biological target: T3, Peroxisome proliferator-activated receptor alpha (Homo sapiens); test: Agonist activity at human PPARalpha expressed in HEK293 cells assessed as maximal activity by luciferase/beta-galactosidase reporter gene assay relative to GW7647; format: cell-based; how it was run: as §1
[5] = biological target: T4, Peroxisome proliferator-activated receptor gamma (Homo sapiens) (UniProt P37231); test: Agonist activity at human PPARgamma transfected in HEK293 cells assessed as relative luciferase unit at 50 uM measured after 16 hrs by luciferase reporter gene assay; format: cell-based; details: filed as agonist; how it was run: as §3
T4 sequence (whole entry): T1 sequence (P37231 whole entry)

[6] = biological target: T5, Peroxisome proliferator-activated receptor delta (Homo sapiens) (UniProt Q03181)
T5 sequence (whole entry): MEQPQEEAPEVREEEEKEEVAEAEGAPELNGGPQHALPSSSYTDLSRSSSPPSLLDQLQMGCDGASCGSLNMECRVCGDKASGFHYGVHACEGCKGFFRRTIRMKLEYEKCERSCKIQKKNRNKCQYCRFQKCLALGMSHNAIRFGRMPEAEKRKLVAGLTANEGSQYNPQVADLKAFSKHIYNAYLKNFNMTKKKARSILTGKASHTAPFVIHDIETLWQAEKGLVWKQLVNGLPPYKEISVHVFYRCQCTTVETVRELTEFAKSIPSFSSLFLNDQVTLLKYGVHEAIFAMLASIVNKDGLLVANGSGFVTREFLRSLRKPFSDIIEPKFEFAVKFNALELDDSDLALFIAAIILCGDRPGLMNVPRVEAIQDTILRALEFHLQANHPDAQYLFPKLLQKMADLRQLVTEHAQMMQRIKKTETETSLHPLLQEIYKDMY

[7] = biological target: T6, Peroxisome proliferator-activated receptor alpha (Homo sapiens, UniProt Q07869); test: Agonist activity at human PPARalpha expressed in HEK293 cells by luciferase/beta-galactosidase reporter gene assay; format: cell-based; how it was run: as §1
T6 sequence (Q07869 whole entry): T3 sequence (whole entry)

[8] = biological target: T2, Peroxisome proliferator-activated receptor alpha (Mus musculus); test: Agonist activity at human PPARalpha in mouse hepatocytes assessed as induction of Pdk4 mRNA expression at 50 uM incubated for 16 hrs by quantitative real-time PCR analysis; format: cell-based; details: Hepatocyte, filed as agonist; how it was run: as §2
[9] = biological target: T2, Peroxisome proliferator-activated receptor alpha (Mus musculus); test: Agonist activity at human PPARalpha in mouse hepatocytes assessed as induction of fabp1 mRNA expression at 50 uM incubated for 16 hrs by quantitative real-time PCR analysis; format: cell-based; details: Hepatocyte, filed as agonist; how it was run: as §2
[10] = biological target: T2, Peroxisome proliferator-activated receptor alpha (Mus musculus); test: Agonist activity at human PPARalpha in mouse hepatocytes assessed as induction of Fgf21 mRNA expression at 50 uM incubated for 16 hrs by quantitative real-time PCR analysis; format: cell-based; details: Hepatocyte, filed as agonist; how it was run: as §2
[11] = biological target: T4, Peroxisome proliferator-activated receptor gamma (Homo sapiens); test: Agonist activity at human PPARgamma expressed in HEK293 cells assessed as maximal activity by luciferase/beta-galactosidase reporter gene assay relative to rosiglitazone; format: cell-based; how it was run: as §1
[12] = Metabolic stability in C57BL/6 mouse liver microsomes assessed as parent compound remaining incubated for 120 mins; format: ADME, Microsome; details: read-out: Stability
[13] = biological target: T4, Peroxisome proliferator-activated receptor gamma (Homo sapiens); test: Stabilization of human PPARgamma LBD assessed as change in melting temperature at 50 uM by thermal shift assay
[14] = biological target: T7, Peroxisome proliferator-activated receptor gamma (Mus musculus) (UniProt P37238); test: Agonist activity at human PPARgamma in mouse 3T3-L1 cells assessed as induction of adipogenic differentiation at 25 uM measured after 11 days by Oil Red O staining analysis; format: cell-based; details: filed as agonist, time 11.0 day
T7 sequence (whole entry): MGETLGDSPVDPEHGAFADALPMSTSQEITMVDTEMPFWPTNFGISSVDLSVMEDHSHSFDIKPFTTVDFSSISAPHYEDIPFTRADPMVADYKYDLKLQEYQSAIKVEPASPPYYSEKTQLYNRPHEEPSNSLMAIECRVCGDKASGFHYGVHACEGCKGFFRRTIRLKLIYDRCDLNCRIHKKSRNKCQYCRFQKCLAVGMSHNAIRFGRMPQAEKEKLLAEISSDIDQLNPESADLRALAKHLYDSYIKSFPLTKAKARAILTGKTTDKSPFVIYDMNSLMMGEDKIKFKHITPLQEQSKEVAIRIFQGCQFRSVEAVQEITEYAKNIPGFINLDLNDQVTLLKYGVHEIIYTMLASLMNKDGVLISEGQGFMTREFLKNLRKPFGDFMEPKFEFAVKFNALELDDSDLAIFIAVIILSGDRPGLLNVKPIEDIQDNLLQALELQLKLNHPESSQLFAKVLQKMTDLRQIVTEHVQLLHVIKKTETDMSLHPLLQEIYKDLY
How it was run: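 3T3-L1 cells differentiated for 11 days (IBMX/dexamethasone/insulin induction, then insulin, then maintenance medium) with 25 μM compound or 10 μM rosiglitazone from day 0. Cells formalin-fixed and stained with 0.6% Oil Red O. Lipid quantified spectrophotometrically after dye extraction.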

[15] = Metabolic stability in C57BL/6 mouse liver microsomes assessed as half life; format: ADME, Microsome; details: time 2 min
[16] = biological target: T5, Peroxisome proliferator-activated receptor delta (Homo sapiens); test: Stabilization of human PPARdelta LBD assessed as change in melting temperature at 50 uM by thermal shift assay
[17] = biological target: T3, Peroxisome proliferator-activated receptor alpha (Homo sapiens); test: Stabilization of human PPARalpha LBD assessed as change in melting temperature at 25 uM by thermal shift assay
How it was run: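 Purified hPPAR LBD at 1 mg/mL (∼25 μM) with ligand (α-LBD at 25 μM; γ- and δ-LBD at 50 μM). Static light scattering at 473 nm from 25 to 70 °C in 0.5 °C steps, 1 °C/min. Tm from four-parameter fit; ΔTm relative to DMSO; mean ± SEM, N = 3.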

Structure (SMILES) | EC50 [1] [µM] | Activity [3] | Activity [5] | EC50 [7] [µM] | Emax [4] [%] | Activity [8] | also measured
CCCCCC/C=C\CCCCCCCc1cccc(OCC(=O)O)c1 | > 50 | Active | Active | 21 | – | – | Activity [2]: Active; Emax ([4]; filed as agonist): > 90%; EC50 ([6]; HEK293, filed as agonist): 70 µM
CCCCCCCCCCCCCC(=O)O [MYRISTIC ACID] | – | Active | – | 13 | 30 | – | –
CC(C)(Sc1ccc(CCN(CCCCC2CCCCC2)C(=O)NC2CCCCC2)cc1)C(=O)O | – | – | – | – | – | Active | Activity [2]: Active; Activity [9]: Active; Activity [10]: Active
CCCCCC/C=C\CCCCCCCc1cccc(OC(C)(C)C(=O)OCC)c1 | > 50 | Active | Active | 67 | 30 | – | Activity [2]: Active; Activity [9]: Active; EC50 ([6]; HEK293): > 100 µM
CCCCCCCCCCCCCCCc1ccc(C(=O)O)c(O)c1 | – | Active | – | 8.9 | 30 | Active | Activity [10]: Active
CCCCCCCCCCCCCCCc1cccc(O)c1C(=O)O [ANACARDIC ACID] | 17 | Active | Active | 3.5 | 30 | Active | Emax ([11]; filed as agonist): > 90%; EC50 ([6]; HEK293, filed as agonist): 68 µM
CCCCCCCCCCCCCCCc1cccc(OCC(=O)OCC)c1 | 29 | Active | Active | – | 30 | – | remaining at 2 h [12]: 28%; ΔTm [13]: -3 °C; Activity [14]: Active; Emax [11]: 30%; half-life [15]: 1.1 h; ΔTm [16]: 1.2 °C; EC50 ([6]; HEK293): > 100 µM; ΔTm [17]: -4.5 °C
CCCCCCCC/C=C\CCCCCCCC(=O)O [OLEIC ACID] | – | Active | – | 36 | – | – | Emax ([4]; filed as agonist): > 90%; EC50 ([6]; HEK293, filed as agonist): 47 µM
CCCCCCCCCCCCCCCc1ccc(C(=O)O)c(OC)c1 | 8.1 | Active | Active | 17 | 30 | – | Emax [11]: 30%
CCCCCCCCCCCCCCCCCC(=O)O [STEARIC ACID] | – | Active | – | 40 | 30 | – | –
CCCCCCCCCC(=O)O [DECANOIC ACID] | – | Active | – | 31 | 30 | – | –
CCCCCCCCCCCCCCCc1cccc(OC)c1C(=O)O | – | Active | – | – | 30 | Active | Activity [10]: Active
